Here are results for one compound from ChEMBL document CHEMBL2417412, “Design, synthesis, and structure-activity relationships of dihydrofuran-2-one and dihydropyrrol-2-one derivatives as novel benzoxazin-3-one-based mineralocorticoid receptor antagonists” (Bioorg Med Chem, 2013).

Some results are limits rather than exact numbers.

Assay [1] relates to HEK293. The assay is described as follows: Selectivity ratio of IC50 for human AR expressed in 293 cells to IC50 for human MR expressed in 293 cells. Type of assay: cell-based.
The test system of assay [2] is HEK293. Kind of assay: Selectivity ratio of IC50 for human PR expressed in 293 cells to IC50 for human MR expressed in 293 cells. Type of assay: cell-based.
For assay [3], the target named is T1, Mineralocorticoid receptor (Homo sapiens, UniProt P08235).
T1 sequence (P08235 whole entry): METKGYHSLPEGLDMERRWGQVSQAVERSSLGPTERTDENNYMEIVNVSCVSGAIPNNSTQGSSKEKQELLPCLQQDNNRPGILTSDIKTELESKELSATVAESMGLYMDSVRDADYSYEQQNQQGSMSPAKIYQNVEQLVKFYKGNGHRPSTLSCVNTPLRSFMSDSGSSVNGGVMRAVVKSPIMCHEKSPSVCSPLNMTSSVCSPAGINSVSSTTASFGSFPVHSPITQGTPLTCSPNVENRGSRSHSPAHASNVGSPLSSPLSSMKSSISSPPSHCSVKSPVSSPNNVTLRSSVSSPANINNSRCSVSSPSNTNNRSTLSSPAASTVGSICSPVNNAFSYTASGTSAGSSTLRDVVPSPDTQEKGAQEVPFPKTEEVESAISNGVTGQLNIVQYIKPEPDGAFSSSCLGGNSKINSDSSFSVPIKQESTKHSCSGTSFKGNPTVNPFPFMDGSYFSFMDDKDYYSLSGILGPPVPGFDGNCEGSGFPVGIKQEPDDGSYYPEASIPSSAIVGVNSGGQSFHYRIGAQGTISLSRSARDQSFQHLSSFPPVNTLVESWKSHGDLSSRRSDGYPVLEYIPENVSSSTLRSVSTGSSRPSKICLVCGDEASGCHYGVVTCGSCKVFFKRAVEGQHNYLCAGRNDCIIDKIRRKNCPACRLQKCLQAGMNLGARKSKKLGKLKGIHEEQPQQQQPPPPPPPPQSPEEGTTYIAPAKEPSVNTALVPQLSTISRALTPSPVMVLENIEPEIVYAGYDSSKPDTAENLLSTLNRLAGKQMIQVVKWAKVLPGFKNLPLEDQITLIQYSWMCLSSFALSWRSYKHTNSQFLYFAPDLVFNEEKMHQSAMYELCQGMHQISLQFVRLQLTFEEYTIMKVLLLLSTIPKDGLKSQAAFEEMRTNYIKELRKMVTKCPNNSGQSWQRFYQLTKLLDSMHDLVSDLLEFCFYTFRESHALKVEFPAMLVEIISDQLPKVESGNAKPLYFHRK
The assay is described as follows: Antagonist activity at MR (unknown origin) expressed in COS1 cells after 1 day by luciferase reporter gene assay. It is filed as cell-based, COS-1. The method in brief: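 Human MR plasmid, MMTV-luciferase reporter and pRL-TK were lipofected into COS-1 cells, which were cultured for 1 day. Cells were then reseeded in low-glucose D-MEM with 0.1% BSA. Serial compound concentrations were added with 1 nM aldosterone (final) for 1 day at 37 °C in 5% CO2. Luciferase was read, and IC50 came from a sigmoidal fit.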
Background: A reporter such as luciferase makes a cellular process visible.

As a reminder, the IC50 is the concentration needed to halve the response being measured. High values mean a need for much substance, low ones inhibition by little substance.

`Cc1cc(C2=C(c3ccc(F)cc3)C(=O)NC2C)cc2c1OCC(=O)N2` (stereo not drawn): the Ratio IC50 in assay [1] and in assay [2] was above 200 throughout. Moreover, the IC50 in assay [3] turned out to be 83 nM.
